pEC50: −log10 of the molar value. The source made the active and inactive calls. The rule behind the calls is not given here.

Data set [1] concerns CREB-binding protein/Histone acetyltransferase p300/Cellular tumor antigen p53 (Homo sapiens), P04637+Q09472+Q92793 [Y220C]. In words: Induction of interaction between FLAG-tagged p53Y220C mutant (unknown origin) and p300/CBP expressed in human NCI-H1299 cells assessed as ternary complex formation at 10 uM incubated for 24 hrs by co-immunoprecipitation analysis. The class given is cell-based. In outline: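 NCI-H1299 p53-null and p53Y220C cells were treated with DMSO or compound at 10 μM for 24 h. p53-FLAG pull-down was followed by Western blotting for associated p300. Representative of two independent experiments.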

A short description of data set [2]: Cytotoxicity against human U2OS cells harboring wild type p53 assessed as inhibition of cell growth at 10 uM incubated for 72 hrs by WST-8 assay. The class given is toxicity, cell-based. A digest of the protocol: (§1)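 U2OS (WT p53) or normal prostate PNT2 cells were treated for 72 h at the indicated concentrations. Viability is mean ± SD of technical triplicates from two biological experiments.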

The test system of data set [3] is CREB-binding protein/Histone acetyltransferase p300/Cellular tumor antigen p53 (Homo sapiens), P04637+Q09472+Q92793 [Y220C]. In words: AceTAC activity at FLAG-tagged p53Y220C mutant (unknown origin) expressed in human NCI-H1299 cells expressing p300/CBP assessed as increase in p53 acetylation at lysine 382 residue at 10 uM incubated for 24 hrs by western blot analysis relative to control. The class given is cell-based. In outline: (§2)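 NCI-H1299 (p53Y220C) cells were treated at 0.1–10 μM (0.1, 0.3, 1, 3 or 10 μM) for 24 h. Lysates were Western blotted for p53 and p53K382ac, with vinculin as loading control. p53K382ac was normalised to total p53Y220C and quantified from two or three independent experiments.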
(In western blotting, separated proteins are transferred to a membrane and probed.)

The test system is the same in data set [4]. In words: AceTAC activity at p53Y220C mutant in human BXPC-3 cells expressing p300/CBP assessed as increase in p53 acetylation at lysine 382 residue incubated for 24 hrs by western blot analysis. It is filed as cell-based. As to conditions: dose 1-10 µM. A digest of the protocol:
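BxPC3 or NUGC-3 cells, which express p53Y220C endogenously, were treated with DMSO or compound at 1, 3 or 10 μM for 24 h. Lysates were Western blotted for p53 and p53K382ac, with vinculin as loading control. Representative of two independent experiments.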

Data set [5] has the same test system. In words: AceTAC activity at FLAG-tagged p53Y220C mutant (unknown origin) expressed in human NCI-H1299 cells expressing p300/CBP assessed as upregulation of p21 mRNA expression at 3 uM incubated for 24 hrs by RT-qPCR analysis. It is filed as cell-based. In outline:
(§3)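 NCI-H1299 p53Y220C cells were treated with DMSO or compound at 3 μM for 24 h. mRNA of p53-target genes was measured by RT-qPCR, normalised to GAPDH and expressed relative to DMSO control. Values are mean ± SD of three independent experiments.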
For orientation: Real-time PCR tracks product formation cycle by cycle.

The subject of data set [6] is NCI-H1299. In words: Inhibition of colony formation in human NCI-H1299 cells expressing p53Y220C mutant at 1 uM incubated for 14 days by crystal violet staining based analysis. The class given is functional, cell-based. As to conditions: time 14.0 day. In outline:
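Clonogenic assay in NCI-H1299 (p53Y220C) cells exposed to DMSO or 1, 3 or 10 μM for 14 days. Colonies were fixed and stained with crystal violet. Images are representative of two independent experiments.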

Data set [7] relates to CREB-binding protein/Histone acetyltransferase p300/Cellular tumor antigen p53 (Homo sapiens), P04637+Q09472+Q92793 [Y220C]. The experiment in a line: (§4) AceTAC activity at FLAG-tagged p53Y220C mutant (unknown origin) expressed in human NCI-H1299 cells expressing p300/CBP assessed as increase in p53 acetylation at lysine 382 residue incubated for 24 hrs by western blot analysis. It is filed as cell-based. In outline:
as §2

For data set [8], the target named is CREB-binding protein/Histone acetyltransferase p300/Cellular tumor antigen p53 (Homo sapiens, UniProt P04637+Q09472+Q92793, Y220C). The description is as §4. The class given is cell-based. A digest of the protocol:
as §2

Data set [9] is described as follows: Cytotoxicity against human PNT2 cells assessed as inhibition of cell growth at 10 uM incubated for 72 hrs by WST-8 assay. It is filed as toxicity, cell-based. A digest of the protocol: as §1
Background: Tetrazolium dyes change colour on reduction, which living cells bring about.

In data set [10] the test system is NCI-H1299. The experiment in a line: Antiproliferative activity against human NCI-H1299 cells expressing p53Y220C mutant assessed as reduction in cell viability incubated for 3 days by WST-8 assay. It is filed as functional. A digest of the protocol:
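NCI-H1299 p53Y220C cells were exposed to compound over a concentration range for 72 h, in some runs after 72 h of control or p300 siRNA, before the viability read-out. Values are mean ± SD of three independent experiments.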

Data set [11] has as its system CREB-binding protein/Histone acetyltransferase p300/Cellular tumor antigen p53 (Homo sapiens), P04637+Q09472+Q92793 [Y220C]. The experiment in a line: AceTAC activity at FLAG-tagged p53Y220C mutant (unknown origin) expressed in human NCI-H1299 cells expressing p300/CBP assessed as downregulation of SLC7A11 mRNA expression at 3 uM incubated for 24 hrs by RT-PCR analysis. The class given is cell-based. In outline:
as §3

For data set [12] the test system is unchanged. In words: AceTAC activity at FLAG-tagged p53Y220C mutant (unknown origin) expressed in human NCI-H1299 cells expressing p300/CBP assessed as stabilization of protein by measuring increase in aggregation temperature at 100 uM incubated for 1 hr at 32 to 50 degC by CETSA analysis. The class given is cell-based. A digest of the protocol: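 For CETSA, NCI-H1299 (p53Y220C) stable cells were treated with DMSO or 100 μM compound for 1 h, then heated at 32 to 50 °C. Soluble p53 was detected by Western blot. Representative of at least two independent experiments.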

The inhibition is the change of the read-out against control, counted positive when it falls. As usually defined, the pEC50 is −log10 of the EC50, conventionally taken in molar units. By GI50 is commonly meant the concentration that inhibits growth by half. A word on the ΔTm: it is the change in melting temperature against a reference sample. With `CCn1c2ccc(CNCCOCCOCCOCCC(=O)NCCOc3ccc(CCc4nc5cc(-c6c(C)noc6C)ccc5n4CCN4CCOCC4)cc3F)cc2c2ccc(-c3cc(C)cs3)cc21`, the outcome in data set [1], in data set [5] and in data set [11] was Active. The inhibition at 72 h, 10 µM in [2] is 30%; in data set [9], approximately 30%. In addition, the Activity was 235% in data set [3], “Dose-Dependent Effect” in data set [4], “Dose-Dependent Effect” in data set [7] and “Dose-Dependent Effect” in the data set with NCI-H1299 [10] (time 3.0 day). In addition, the inhibition result in the data set on NCI-H1299 [6] is “Active”. For the same compound, the pEC50 in data set [8] is 5.82. Moreover, the GI50 with NCI-H1299 [10] (NCI-H1299, 72 h, time 3 day) is 3000 nM. Besides, the ΔTm in data set [12] is 4.3 °C.

For the origin of these results see ChEMBL document CHEMBL5614410, “Design, Synthesis, and Evaluation of p53Y220C Acetylation Targeting Chimeras (AceTACs)” (J Med Chem, 2024).
